Bioassay records from PubChem.
PvdQ inh = blocks Pseudomonas aeruginosa PvdQ acylase activity. purified PvdQ acylase, fluorescence plate reader. inhibition, % at 10 µM. 0.063% of 340,000 active. AID 488965; in the data active means inhibition above about 30%, passing the limit was not always enough; inconclusive means no clear call, values can overlap the other calls;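 further: 0% = vehicle neutral wells and 100% = reference inhibitor wells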
CaV13 ICDI inh = Primary screen for inhibitors of IQ motif and Ca2+-dependent inactivation inhibitor domain binding in CACNA1D, Förster resonance energy transfer in living cells, …; HEK cells, CFP/YFP FRET ICDI-IQ, plate reader, 10 min; percent FRET-ratio fall versus neutral wells; inhibition, % at 12.3 µM; 0.098% of 340,000 active;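 active means mean replicate inhibition of at least 30% and at least 1% of replicates passing that level; inconclusive means only one of the two criteria is met; inactive means neither criterion is met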;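 further: 0% = median of the neutral control wells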
PfHsp90 yeast 2 = reduces growth (ATP signal) of yeast expressing P. falciparum Hsp90 | S. cerevisiae expressing PfHsp90, BacTiter-Glo ATP, 48 h; yeast lacking PDR1 and PDR3 efflux regulators | inhibition, % at 9.4 µM | 0.32% of 310,000 active | AID 504621;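 active means every replicate shows inhibition above about 80%, whatever the replicate mean, limit read from the data; inconclusive means mean inhibition reaches the set limit but some replicate falls short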;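 further: 0% = DMSO neutral controls and 100% = 20 µM radicicol positive controls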
Glyco luc inh = blocks N-linked glycosylation in D54 reporter cells; 0.23% of 360,000 active; reporter increase, % at 12.5 µM; D54 ERlucT glycosylation luciferase reporter, 24 h; percent of 100 nM tunicamycin response;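 active means mean luciferase reporter signal, scaled so untreated is 0 and the glycosylation-blocking control 100, at or above a set limit in every replicate; inconclusive means mean reaches the limit but not every replicate does; inactive means mean below the limit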;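 further: luciferase carries N-glycosylation sites so blocking glycosylation raises the light; 0% = median of neutral control wells and 100% = median of 100 nM tunicamycin wells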
HSF-1 act = increases HSF-1 driven luciferase reporter signal; NIH3T3-HGL HSF-1 luciferase reporter, MG132, 8 h; 100% = twice DMSO control signal; activation, % at 9 µM; 1.7% of 300,000 active;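 active means mean replicate activation of at least 50% with a set share of replicates each reaching 50%; inconclusive means only one of those two conditions met; inactive means mean below 50% and too few replicates reaching it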;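 further: 0% = median of the neutral control wells and 100% = twice that signal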
T cruzi inh = T. cruzi replication inhibition; T. cruzi beta-gal in NIH3T3, luminescence, 90 h; inhibition, % (test concentration not listed); 1.4% of 300,000 active; AID 1885;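 active means mean inhibition across valid replicates above about 55%, limit read from the data; inconclusive means mean below that limit but half or more replicates reach it; inactive means mean below it, under half of replicates reach it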;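 further: signal also drops with host cell toxicity which is not excluded here; 0% = plate median of DMSO wells and 100% = zero luminescence signal; higher percent means less beta-gal luminescence so fewer parasites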
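Incubation – ≥90 h infection period, 3 h prior cell attachment · System – NIH/3T3 fibroblasts plus reporter T. cruzi · Doses – compound pinned at 50 nL/well, DMSO · Read-out basis – percent inhibition of parasite-derived β-gal signal · Signal – luminescent β-galactosidase signal after 60 min lysis · Also added – 5000 T. cruzi trypomastigotes/well · Medium – Low-serum DMEM with 2% FBS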
* marks the source's active call; other numbers are inactive results; ? = inconclusive; . = no result shown. A selection: hits, their analogues and other compounds. The true share with any hit is near 3%.

SMILES	PvdQ inh	CaV13 ICDI inh	PfHsp90 yeast 2	Glyco luc inh	HSF-1 act	T cruzi inh
CN1c2ccc(Cl)cc2C(=O)NC1C1CC=CCC1 (stereo not given)	2	44*	-10	-1	27	2
OC(c1cccc(Cl)c1)c1nc(-c2csc3ccccc23)cs1 (stereo not given)	.	-5	.	-1	.	.
O=C(COC(=O)CSc1ccccc1)NC1CCS(=O)(=O)C1 (stereo not given)	.	-6	.	1	.	.
CC(C)(C)c1ccc(OCc2ccc(C(=O)N3CCOCC3)o2)cc1	6	-5	-9	17	58*	4
COc1ccc2oc(C(=O)Nc3nc(-c4ccccn4)cs3)c(C)c2c1	-9	-6	2	3	-12	70*
CS(=O)(=O)c1ccccc1COC(=O)Nc1ccc(Cl)cc1	3	.	-14	2	4	18
CN(C)c1ccc(CC(=O)N2CCCC(c3cc(C(=O)Nc4ccc(F)c(Cl)c4)no3)C2)cc1 (stereo not given)	.	-13	.	-4	.	.
Cc1ccc(C(=O)CSc2ccccn2)cc1	8	.	-7	-4	53*	-14
CCCC(C(=O)c1ccccc1)n1cncn1 (stereo not given)	-12	-4	-25	1	-9	-14
O=[N+]([O-])c1ccc(N2CCCCCC2)c([N+](=O)[O-])c1	16	.	-17	0	77*	3
O=C(Nc1cccc(C(=O)N2CCOCC2)c1)C1CCCCC1	.	-15	.	.	.	.
O=C(Nc1ccc(O)cc1)c1ccccc1OCc1ccccc1	-13	0	-23	13	0	14
Cc1[nH]c2ccccc2c1/C=C/c1nc2ccccc2c(=O)[nH]1	12	-2	-5	-8	80*	30
Cc1cc(C)c2c(=O)n(CC(=O)Nc3ccc(Cl)cc3)sc2n1	0	-2	1	0	-1	60*
CNC(=O)c1cc(Oc2ccc(NC(=O)Nc3ccc(Cl)c(C(F)(F)F)c3)cc2)ccn1	2	-10	15	-15	.	.
Nc1ccn([C@@H]2O[C@H](C(=O)N[C@H](CO)c3ccccc3)[C@@H](O)[C@H]2O)c(=O)n1	.	-2	.	6	.	.
CNC(=O)/C(C#N)=C/c1ccc(-c2ccc(Cl)cc2)o1	-2	-15	-10	3	73*	14
COC(=O)C1=C(C)N(C)C(=NCc2cc(OC)c(OC)c(OC)c2)NC1c1cccc(Cl)c1 (stereo not given)	.	-10	.	.	.	.
COc1ccc(-c2csc(C(C)(O)c3ccncc3)n2)cc1OC (stereo not given)	.	-10	.	-2	.	.
CCOCC(=O)Nc1nc2ccc(C)cc2s1	32*	.	-11	-7	37	3
Cc1ccc2c(c1)S/C(=C/c1ccc[n+](CCO)c1)N2C	-4	-4	-1	-1	-5	61*
CN1C(=O)C2(c3ccccc31)N(C)CC(c1ccccn1)C21SC(=S)N(Cc2ccco2)C1=O (stereo not given)	-18	-5	45	.	85*	7
NS(=O)(=O)c1ccc(N=Nc2ccc(O)c3ncccc23)cc1	9	-4	40	1	-11	66*
Cc1ccc(/C=N/N(Cc2ccccc2)c2ccccc2)o1	0	-8	0	-3	106*	6
N#Cc1ccc(N2Cc3ccccc3C2=NC(=O)c2cccnc2Cl)cc1	8	-4	5	-1	15	3
SMILES	PvdQ inh	CaV13 ICDI inh	PfHsp90 yeast 2	Glyco luc inh	HSF-1 act	T cruzi inh
COc1ccc(-c2cn3cc(Cl)ccc3n2)cc1OC	-8	-9	-21	-1	64*	31
COc1cc(/C=N\NC(=O)c2ccc(Cn3nc([N+](=O)[O-])c(Cl)c3C)o2)ccc1O	-4	.	-12	0	-1	-4
COc1cc(C(=O)NCCc2ccc3c(c2)OCCO3)ccc1OCC(=O)N1CCOCC1	-18	-8	.	2	1	-4
Cc1ccc(-n2cc(CN3CCN(Cc4nccn4C)CC3)c(-c3ccc(F)cc3)n2)cc1	-4	-20	33	-1	55*	18
CC(C)COc1ccc(CNC(=S)N/N=C/c2ccc([N+](=O)[O-])cc2)cc1	-23	-5	-1	0	-2	24
Cc1ccc(Sc2c(CO)c(-c3ccccc3)nn2C)cc1	11	-7	1	29*	-27	-20
Cc1ccc2[nH]cc(/C=C/c3cc[n+](C)cc3)c2c1	8	-94	11	-1	-13	59*
O=C(Cn1nnc(N2CCOCC2)n1)NN=Cc1ccccc1Cl	.	-4	.	.	.	.
O=c1[nH]c(CSc2ncn[nH]2)nc2ccccc12	-9	-16	11	1	4	-12
Cc1ccn2c(C(=O)N/N=C/c3ccc(Cl)cc3)c(C)nc2c1	-8	-2	9	1	15	-2
Cc1ccc(-n2c(-c3ccc(Br)cc3)c[n+]3c2CCc2ccc4cccnc4c2-3)cc1	-9	-5	-20	40*	10	60*
CC1CC(C)CN(c2ccc(-n3cnnn3)cc2[N+](=O)[O-])C1 (stereo not given)	-15	.	13	0	-9	19
Cc1csc(NC(=O)CCc2nc3ccccc3s2)n1	-8	-4	-18	0	52*	25
CCOc1ccc2ncc(S(=O)(=O)c3ccc(C)cc3)c(N3CCC4(CC3)OCCO4)c2c1	-9	-3	6	-11	104*	30
COc1ccc(C(=O)N2CCCC(CNC(=O)c3ccc(F)cc3)C2)cc1OC (stereo not given)	-15	-2	5	0	-9	-18
O=C(NCCSCc1ccco1)Nc1cccc(Cl)c1	-8	.	-32	3	60*	1
COC(=O)c1ccc(NC(=S)N2CCCC2)cc1	42*	4	-9	0	18	-8
O=C(NCCCn1ccnc1)c1sc2cccc(F)c2c1Cl	2	-5	-4	1	20	64*
CC(=O)/C=C/c1ccccc1Oc1c(F)c(F)nc(F)c1F	-3	-4	0	60*	2	-32
Cc1ccc(C(=O)C(SC(C)(C)C)n2cncn2)cc1 (stereo not given)	-9	-4	83*	2	0	36
O=[N+]([O-])c1ccc(C=Nc2ccc(Cl)c([N+](=O)[O-])c2)s1	-11	-5	106*	?	.	.
CCOC(=O)[C@]12CCC=C1N(Cc1cccc3ccccc13)C(=O)[C@H](CC(=O)NCCC(C)C)C2	.	-5	.	.	.	.
Clc1nssc1=Nc1ccc(Br)cc1	-1	-7	105*	1	-19	-97
O=C(c1ccco1)N1CCC2CC1c1c(Cl)cccc12 (stereo not given)	.	-6	.	0	.	.
